We go through one molecule from article PMC4051287 (Molecular cancer therapeutics, 2014).

Square brackets hold non-standard residues; d marks the D form. Peptide text beside a SMILES is read from it. * marks the point of attachment. Dolaproine = CO[C@@H]([C@@H]1CCCN1)[C@@H](C)C(=O)O; Dil = CC[C@H](C)[C@H](NC)[C@@H](CC(=O)O)OC; X1 = C[C@@H](N*)[C@@H](O)c1ccccc1; NMeV = CN[C@H](C(=O)O)C(C)C

One series deals with Py230 tumors. Put plainly: Therapeutic study, Py230 syngeneic tumors. It is filed as in vivo, mice. An outline of the steps:
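Tumors reach 5–7 mm diameter in 5–6 weeks. Test compound (MMAE conjugate) dosed at 0.2mg/kg MMAE, ~6.5 nanomoles of conjugate. Free MMAE and controls run alongside. Tumor volume followed.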

For series [1] the following is noted: cited from earlier work.

On to `CC[C@H](C)[C@@H]([C@@H](CC(=O)N1CCC[C@H]1[C@H](OC)[C@@H](C)C(=O)N[C@H](C)[C@@H](O)c1ccccc1)OC)N(C)C(=O)[C@@H](NC(=O)[C@@H](NC)C(C)C)C(C)C` [MMAE, Monomethylauristatin E] (H-[NMeV]V[Dil][Dolaproine]-X1), for which the “final tumor mass, dose finding” value in the series on Py230 tumors (Py230, MMAE at concentrations up to 0.6mg/kg) is recorded as “Only the tumors treated at the highest dose had a reduction in final mass”. For the same molecule, the “effect on tumor growth” value with Py230 tumors (Py230, immunocompetent mice, 0.2mg/kg MMAE) was “no impact on tumor growth”. For the same molecule, the maximum tolerated dose in series [1] is 0.5 to 1.0 mg/kg.
